The source made the active and inactive calls. The rule behind the calls is not given here.
Key:
A549 [1] = test: Cytotoxicity against human A549 cells assessed as growth inhibition after 24 to 48 hrs by sulforhodamine B assay; format: functional, cell-based
Outline: (§1)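 A549 cells seeded 24 h in RPMI-1640 with 10% bovine calf serum, then exposed in 1% serum medium to 1, 5 and 10 µM for 24 h and 48 h. 0.1% DMSO served as control and 5-FU as positive control. Viability by SRB staining, absorbance 540 nm, calculated relative to DMSO control. Mean ± SEM, n = 3, Student's t-test.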

A549 [2] = test: Cytotoxicity against human A549 cells assessed as growth inhibition at 1 to 10 uM by sulforhodamine B assay; format: functional, cell-based; details: TDE = time-dependent effect; outline: as §1
A549 [3] = test: Induction of apoptosis in human A549 cells assessed as chromatin condensation at 10 uM after 48 hrs by Hoechst 33258 staining-based fluorescence microscopic analysis; format: functional, cell-based
Outline: (§2)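 A549 cells seeded 24 h, then treated at 10 µM for 48 h in 1% serum RPMI-1640 against a 0.1% DMSO control. Fixed in 4% paraformaldehyde for 10 min at room temperature and stained with Hoechst 33258 (2 µg/mL) for 20 min. Nuclear morphology was scored by fluorescence microscopy at 200×.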

A549 [4] = test: Induction of apoptosis in human A549 cells assessed as nuclear fragmentation at 10 uM after 48 hrs by Hoechst 33258 staining-based fluorescence microscopic analysis; format: functional, cell-based; outline: as §2
A549 [5] = test: Induction of apoptosis in human A549 cells assessed as appearance of apoptotic bodies at 10 uM after 48 hrs by Hoechst 33258 staining-based fluorescence microscopic analysis; format: functional, cell-based; outline: as §2
A549 [6] = test: Induction of necrosis in human A549 cells at 10 uM after 48 hrs by LDH assay; format: functional, cell-based
Outline: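 Necrosis read-out: A549 cells exposed to 10 µM or 0.1% DMSO control for 48 h. Culture medium was collected and LDH activity measured with a commercial kit. Mean ± SEM, n = 3, Student's t-test.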

A549 [7] = test: Induction of autophagy in human A549 cells assessed as accumulation of acidic vesicles at 10 uM after 48 hrs by acridine orange staining-based fluorescence microscopic analysis; format: functional, cell-based
Outline: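 Acidic vesicles in A549 cells after 10 µM exposure for 48 h. Cells stained with acridine orange (100 µg/mL) for 1 min at room temperature, then imaged by fluorescence microscopy at 200×.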

A549 [8] = test: Cytotoxicity against human A549 cells assessed as growth inhibition at 1 to 10 uM after 48 hrs by sulforhodamine B assay relative to control; format: functional; outline: as §1
A549 [9] = test: Induction of autophagosome formation in human A549 cells assessed as conversion of LC3-1 to LC3-2 at 5 to 10 uM after 24 hrs by Western blotting analysis; format: functional, cell-based
A549 [10] = test: Induction of autophagosome formation in human A549 cells assessed as increase in LC3-2 protein level at 5 to 10 uM after 24 hrs by Western blotting analysis; format: functional, cell-based
A549 [11] = test: Induction of autophagosome formation in human A549 cells assessed as LC3-2 to LC3-1 ratio at 5 to 10 uM after 24 hrs by Western blotting analysis; format: functional, cell-based
A549 [12] = test: Induction of autophagic flux in human A549 cells assessed as decrease in p62 protein level at 5 to 10 uM after 24 hrs by Western blotting analysis; format: functional, cell-based
A549 [13] = test: Cell cycle arrest in human A549 cells assessed as accumulation at G1 phase at 10 uM after 48 hrs by propidium iodide staining-based flow cytometric analysis (reference value: 54.5%); format: functional
A549 [14] = test: Cell cycle arrest in human A549 cells assessed as accumulation at G2 phase at 10 uM after 48 hrs by propidium iodide staining-based flow cytometric analysis (reference value: 10.32%); format: functional
A549 [15] = test: Cell cycle arrest in human A549 cells assessed as accumulation at S phase at 10 uM after 48 hrs by propidium iodide staining-based flow cytometric analysis (reference value: 35.18%); format: functional
A549 [16] = test: Cell cycle arrest in human A549 cells assessed as accumulation at G2/G1 phase at 10 uM after 48 hrs by propidium iodide staining-based flow cytometric analysis (reference value: 1.91%); format: functional

## O=C(NO)c1cc(-c2ccc(Cl)cc2)nn1Cc1ccc([N+](=O)[O-])cc1
A549 [1]
  IC50: 7.78 µM
  growth inhibition (GI): Dose-dependent effect
A549 [2]
  growth inhibition (GI): tde
A549 [3]
  Activity: inactive
A549 [4]
  Activity: inactive
A549 [5]
  Activity: inactive
A549 [6]
  Activity: inactive
A549 [7]
  Activity: Active

## CC(C)(C)c1ccc(Cn2nc(-c3ccccc3)cc2C(=O)NO)cc1
A549 [1]
  IC50: 1.72 µM
  growth inhibition (GI): Dose-dependent effect
A549 [2]
  growth inhibition (GI): tde
A549 [8]
  growth inhibition (GI): <=70%
A549 [3]
  Activity: inactive
A549 [4]
  Activity: inactive
A549 [5]
  Activity: inactive
A549 [6]
  Activity: inactive
A549 [7]
  Activity: Active
A549 [9]
  Activity: Active
A549 [10]
  Activity: Active
A549 [11]
  Activity: Active
A549 [12]
  Activity: Active
A549 [13]
  Activity: 72.8%
A549 [14]
  Activity: 2.32%
A549 [15]
  Activity: 24.87%
A549 [16]
  Activity: 1.8%

## O=C(NO)c1cc(-c2ccccc2)nn1Cc1ccc([N+](=O)[O-])cc1
A549 [1]
  IC50: 6 µM
  growth inhibition (GI): Dose-dependent effect
A549 [2]
  growth inhibition (GI): tde
A549 [3]
  Activity: inactive
A549 [4]
  Activity: inactive
A549 [5]
  Activity: inactive
A549 [6]
  Activity: inactive
A549 [7]
  Activity: Active

## COc1ccc(-c2cc(C(=O)NO)n(Cc3ccc(C(C)(C)C)cc3)n2)cc1
A549 [1]
  IC50: 2.56 µM
  growth inhibition (GI): Dose-dependent effect
A549 [2]
  growth inhibition (GI): tde
A549 [8]
  growth inhibition (GI): <=70%
A549 [3]
  Activity: inactive
A549 [4]
  Activity: inactive
A549 [5]
  Activity: inactive
A549 [6]
  Activity: Active
A549 [7]
  Activity: Active

## CC(C)(C)c1ccc(Cn2nc(-c3ccc(Cl)cc3)cc2C(=O)NO)cc1
A549 [1]
  IC50: 1.82 µM
  growth inhibition (GI): Dose-dependent effect
A549 [2]
  growth inhibition (GI): tde
A549 [8]
  growth inhibition (GI): <=70%
A549 [3]
  Activity: inactive
A549 [4]
  Activity: inactive
A549 [5]
  Activity: inactive
A549 [6]
  Activity: inactive
A549 [7]
  Activity: Active
A549 [9]
  Activity: Active
A549 [10]
  Activity: Active
A549 [11]
  Activity: Active
A549 [12]
  Activity: Active
A549 [13]
  Activity: 78.73%
A549 [14]
  Activity: 0%
A549 [15]
  Activity: 21.27%
A549 [16]
  Activity: 1.96%

## COc1ccc(-c2cc(C(=O)NO)n(Cc3ccc([N+](=O)[O-])cc3)n2)cc1
A549 [1]
  IC50: 7.11 µM
  growth inhibition (GI): Dose-dependent effect
A549 [2]
  growth inhibition (GI): tde
A549 [3]
  Activity: inactive
A549 [4]
  Activity: inactive
A549 [5]
  Activity: inactive
A549 [6]
  Activity: inactive
A549 [7]
  Activity: Active

## O=C(NO)c1cc(-c2ccc(Cl)cc2)nn1Cc1ccc(Cl)nc1
A549 [1]
  IC50: 4.21 µM
  growth inhibition (GI): Dose-dependent effect
A549 [2]
  growth inhibition (GI): tde
A549 [8]
  growth inhibition (GI): <=70%
A549 [3]
  Activity: inactive
A549 [4]
  Activity: inactive
A549 [5]
  Activity: inactive
A549 [6]
  Activity: inactive
A549 [7]
  Activity: Active
A549 [9]
  Activity: Active
A549 [10]
  Activity: Active
A549 [11]
  Activity: Active
A549 [12]
  Activity: Active
A549 [13]
  Activity: 71.91%
A549 [14]
  Activity: 0%
A549 [15]
  Activity: 28.09%
A549 [16]
  Activity: 1.84%

## O=C(NO)c1cc(-c2ccc(Cl)cc2)nn1Cc1ccccc1
A549 [1]
  IC50: 4.44 µM
  growth inhibition (GI): Dose-dependent effect
A549 [2]
  growth inhibition (GI): tde
A549 [3]
  Activity: inactive
A549 [4]
  Activity: inactive
A549 [5]
  Activity: inactive
A549 [6]
  Activity: inactive
A549 [7]
  Activity: Active

## O=c1[nH]cc(F)c(=O)[nH]1 [FLUOROURACIL]
A549 [1]
  IC50: 1.65 µM

## COc1ccc(-c2cc(C(=O)NO)n(Cc3ccccc3)n2)cc1
A549 [1]
  IC50: 6.77 µM
  growth inhibition (GI): Dose-dependent effect
A549 [2]
  growth inhibition (GI): tde
A549 [3]
  Activity: inactive
A549 [4]
  Activity: inactive
A549 [5]
  Activity: inactive
A549 [6]
  Activity: inactive
A549 [7]
  Activity: Active

## O=C(NO)c1cc(-c2ccccc2)nn1Cc1ccccc1
A549 [1]
  IC50: 5.6 µM
  growth inhibition (GI): Dose-dependent effect
A549 [2]
  growth inhibition (GI): tde
A549 [3]
  Activity: inactive
A549 [4]
  Activity: inactive
A549 [5]
  Activity: inactive
A549 [6]
  Activity: inactive
A549 [7]
  Activity: Active

## COc1ccc(-c2cc(C(=O)NO)n(Cc3ccc(Cl)nc3)n2)cc1
A549 [1]
  IC50: 8.56 µM
  growth inhibition (GI): Dose-dependent effect
A549 [2]
  growth inhibition (GI): tde
A549 [3]
  Activity: inactive
A549 [4]
  Activity: inactive
A549 [5]
  Activity: inactive
A549 [6]
  Activity: Active
A549 [7]
  Activity: Active

## O=C(NO)c1cc(-c2ccccc2)nn1Cc1ccc(Cl)nc1
A549 [1]
  IC50: 8.5 µM
  growth inhibition (GI): Dose-dependent effect
A549 [2]
  growth inhibition (GI): tde
A549 [3]
  Activity: inactive
A549 [4]
  Activity: inactive
A549 [5]
  Activity: inactive
A549 [6]
  Activity: inactive
A549 [7]
  Activity: Active

— ChEMBL document CHEMBL3286151, “Biological activities of novel pyrazolyl hydroxamic acid derivatives against human lung cancer cell line A549” (Eur J Med Chem, 2014)
